TAAR1 antag – antagonists of human TAAR1; Q96RJ0; inhibition, % at 3 µM; CHO RD-HGA16 TAAR1, Fluo-8 calcium fluorescence, antagonist; AID 624466; actives 1.5% (n = 360,000);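 active means inhibition above a per-plate cutoff, the mean inhibition of test compounds on that plate plus 3 SD, cut at about 49% in these data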
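Material: CHO RD-HGA16 cells bearing hTAAR1; compound dosing: one-point dosing, 3 µM nominal final; schedule: dye loading 75 min at 37 °C, then 30 min room temperature; measured by: calcium fluorescence with Fluo-8; control set: vehicle and agonist controls; replication: n of 1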
M1 antag – antagonists of human M1 muscarinic receptor. actives 1.3% (n = 360,000). P11229. AID 588852. CHO-K1 hM1, Fluo-8 calcium fluorescence, ACh EC80 antagonist. inhibition, % at 3 µM;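 active means percent inhibition above its own plate's cutoff, namely the mean of that plate's compound wells plus 3 SD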;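 further: peak over basal fluorescence ratio during 140 s after agonist addition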
Target sequence (P11229 whole entry, looked up): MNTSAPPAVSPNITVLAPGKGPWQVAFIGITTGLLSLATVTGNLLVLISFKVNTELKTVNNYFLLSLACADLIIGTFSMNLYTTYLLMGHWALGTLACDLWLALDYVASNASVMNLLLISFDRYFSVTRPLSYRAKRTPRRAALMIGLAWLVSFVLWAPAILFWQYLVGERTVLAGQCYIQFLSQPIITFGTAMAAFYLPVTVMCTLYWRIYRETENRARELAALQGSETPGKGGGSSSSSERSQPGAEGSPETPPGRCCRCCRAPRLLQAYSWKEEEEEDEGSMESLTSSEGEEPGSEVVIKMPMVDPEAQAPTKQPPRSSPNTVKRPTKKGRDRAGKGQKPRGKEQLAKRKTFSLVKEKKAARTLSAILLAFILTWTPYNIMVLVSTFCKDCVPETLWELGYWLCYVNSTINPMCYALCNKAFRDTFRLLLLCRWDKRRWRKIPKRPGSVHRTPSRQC
M1 ag – human M1 muscarinic receptor agonism. P11229. CHO-K1 hM1, Fluo-8 calcium fluorescence, agonist mode; 0% DMSO, 100% acetylcholine EC100. activation, % at 3 µM. actives 0.33% (n = 360,000);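 active means activation above the run's mean compound activation plus 3 SD, cut at about 16% in these data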;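 further: peak over basal fluorescence ratio within a 140 s kinetic read after compound addition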
CHRM1 PAM – human CHRM1 positive allosteric modulation. P11229. CHO-K1 hM1, Fluo-8 calcium fluorescence, ACh EC20; 0% = ACh EC20, 100% = maximal ACh. activation, % at 3 µM. actives 0.088% (n = 360,000). AID 588819; in the data active means activation above about 19%, passing the limit was not always enough
TAAR1 ag – agonists of human TAAR1; Q96RJ0; AID 624467; actives 0.99% (n = 360,000); activation, % at 3 µM; CHO RD-HGA16 TAAR1, Fluo-8 calcium fluorescence; vehicle wells 0%, saturating PEA agonist 100%;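 active means activation above the mean activation of all test compounds in the run plus 3 SD, cut at about 38% in these data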
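System: CHO-derived RD-HGA16 cells with stable Gα16 and human TAAR1 / Times: 17-24 h plating, Fluo-8 75 min 37 °C, 30 min RT / Technique: calcium-sensitive Fluo-8 signal, excitation 470-495, emission 515-575 nm / Measure: % activation relative to PEA EC100 response / Benchmarks: DMSO and PEA EC100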
TAAR1 ag confirm – human TAAR1 agonism, confirmed; shares compounds with TAAR1 ag; AID 651783; actives 82% (n = 2,400); CHO RD-HGA16 TAAR1, Fluo-8 calcium fluorescence; scaled: DMSO 0%, maximal phenethylamine 100%; activation, % at 3 µM;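 active means activation above a cutoff set at the run's mean compound activation plus 3 SD, cut at about 39% in these data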
Ga16 nonsel ag – nonselective agonism, TAAR1 counter-screen | shares compounds with TAAR1 ag | CHO-Ga16 parental, Fluo-8 calcium fluorescence; normalized to maximal ATP response, DMSO zero | activation, % at 3 µM | actives 50% (n = 2,400);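 active means activation above the run cutoff, the mean activation over all tested wells plus 3 SD, cut at about 12% in these data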
TAAR1 desens – TAAR1 response desensitization, agonist counter-screen | shares compounds with TAAR1 ag | CHO RD-HGA16 hTAAR1, Fluo-8 calcium, beta-PEA response inhibition | inhibition, % at 3 µM | actives 46% (n = 2,400) | AID 651951;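 active means inhibition above the run cutoff, the mean inhibition of all test compounds plus 3 SD, cut at about 49% in these data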;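 further: beta-PEA stimulus applied at its EC80; loss of beta-PEA calcium signal after compound pretreatment read as receptor desensitization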
Ga16 antag count – counter-screen for TAAR1 agonists: nonselective Ga16 antagonists; CHO-Ga16 ATP-induced calcium, Fluo-8 fluorescence; shares compounds with TAAR1 ag; AID 651952; inhibition, % at 3 µM; actives 39% (n = 2,400);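 active means inhibition above the plate's mean compound inhibition plus 3 SD, computed per plate, cut at about 22% in these data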
Each line names hits and unclear results; the compound was inactive in the other large screens (follow-up assays come after a bar, where shown). Hits are enriched below; roughly 3.4% of the tested compounds scored in any of these assays.

CC(NC(=O)CN1C(=O)NC2(CCCC2)C1=O)c1ccc2ccccc2c1 (stereo unspecified)	none
Cn1c(=O)n(Cc2ccc(F)cc2)c(=O)c2c1nc1n2CCN1Cc1ccco1	none
COc1ccccc1-c1csc(NC(=O)c2cc(-c3cccs3)nc3ccccc23)n1	none
Nc1cccc(Oc2ccc3c(c2)C(=O)NC3=O)c1	none
CC1=C2CCCC[C@@]23C2C(=O)N(C)C(=O)[C@@H]2ON3OC1 (stereo partly specified)	none (no result: M1 antag, M1 ag, CHRM1 PAM)
COc1ccc(Sc2cccc3c2S(=O)(=O)N([C@H](C)c2ccccc2)C[C@@H](COCc2ccccc2)O3)cc1OC	none (no result: M1 antag, M1 ag, CHRM1 PAM)
CCCc1cc(=O)[nH]c(SCC(=O)c2ccc3c(c2)NC(=O)CO3)n1	TAAR1 ag 54 | TAAR1 ag confirm inactive | Ga16 nonsel ag inactive | TAAR1 desens inactive | Ga16 antag count inactive
O=C(CC1CCCC1)N[C@H](C(=O)N1CCC[C@H]1C(=O)NCCc1ccccc1Cl)c1ccccc1	TAAR1 antag 53, TAAR1 ag 55 (no result: M1 antag, M1 ag, CHRM1 PAM) | TAAR1 ag confirm 86 | Ga16 nonsel ag inactive | TAAR1 desens 79 | Ga16 antag count inactive
CC(=O)c1ccc2c3c(cccc13)C(=O)N(CCc1ccccc1)C2=O	none (no result: TAAR1 antag, TAAR1 ag) | Ga16 nonsel ag inactive | Ga16 antag count inactive
O=C(O)C1C2CCC(C2)C1C(=O)NCCc1cccc(Cl)c1 (stereo unspecified)	TAAR1 antag 86, TAAR1 ag 76 | TAAR1 ag confirm 88 | Ga16 nonsel ag inactive | TAAR1 desens 73 | Ga16 antag count inactive
O=C1N(Cc2ccccc2)c2ccc(Cl)cc2C12OCCO2	none
CN(C)Cc1c(C(C)(C)O)[nH]c2cc(C(F)(F)F)ccc12	none (no result: M1 antag, M1 ag, CHRM1 PAM)
COc1cc(C#Cc2c(-c3cncn3C)n(C)c3ccc(-c4cnc(N5CCOCC5)nc4)cc23)cc(OC)c1	none
O=c1c(Cl)c(Cl)cnn1Cc1nnc(-c2ccccc2Br)o1	TAAR1 antag 104, M1 antag 94, M1 ag 86, TAAR1 ag 122 | TAAR1 ag confirm 141 | Ga16 nonsel ag 111 | TAAR1 desens 106 | Ga16 antag count 99
O=C(N[C@H](Cc1ccccc1)C(=O)N1CCN(Cc2ccccn2)CC1)[C@H]1O[C@@H](n2ccc(=O)[nH]c2=O)[C@H](O)[C@@H]1O	none (no result: M1 antag, M1 ag, CHRM1 PAM)
CCOC(=O)c1c(NC(=O)C(C)N2CCN(C(=O)c3ccco3)CC2)sc2c1CCCC2 (stereo unspecified)	TAAR1 antag 87, M1 antag 37, M1 ag 20, TAAR1 ag 84 | TAAR1 ag confirm 42 | Ga16 nonsel ag 37 | TAAR1 desens 71 | Ga16 antag count 59
O=C(COC(=O)/C=C/c1cccc(C(F)(F)F)c1)NCc1cccs1	TAAR1 antag 66, TAAR1 ag 79 | TAAR1 ag confirm 66 | Ga16 nonsel ag 44 | TAAR1 desens inactive | Ga16 antag count inactive
CC(=O)N1C[C@@H](CO)[C@@H](N(C)C(=O)/C=C/c2ccccc2)C[C@H]1c1ccccc1	none (no result: M1 antag, M1 ag, CHRM1 PAM)
COC(=O)[C@]12CCCCC=C1N(CCC1=CCCCC1)C(=O)[C@H](CC(=O)N1CCN(C(=O)c3ccco3)CC1)C2	none (no result: M1 antag, M1 ag, CHRM1 PAM)
O=C(Nc1ccncc1)Nc1ccc(F)cc1F	TAAR1 ag 47 | TAAR1 ag confirm 71 | Ga16 nonsel ag inactive | TAAR1 desens inactive | Ga16 antag count inactive
CCc1nc2ccc(C(=O)Nc3ccc(OC)c(OC)c3)cn2c1N(C)CCC(C)C	TAAR1 ag 81.6 | TAAR1 ag confirm 99.4 | Ga16 nonsel ag 68.0 | TAAR1 desens inactive | Ga16 antag count inactive
C=CCc1c(C)[nH]c(=O)[nH]c1=O	TAAR1 ag 72 | TAAR1 ag confirm inactive | Ga16 nonsel ag inactive | TAAR1 desens inactive | Ga16 antag count inactive
Cc1ccnc(NC(=O)Nc2ccc3c(c2)OCO3)c1	TAAR1 ag 47 | TAAR1 ag confirm 87 | Ga16 nonsel ag inactive | TAAR1 desens 66 | Ga16 antag count inactive
Cc1cc(/C=C(\C#N)C(=O)Nc2ccc(F)cc2)c(C)n1-c1ccc(N2CCOCC2)c([N+](=O)[O-])c1	TAAR1 ag 69 | TAAR1 ag confirm inactive | Ga16 nonsel ag inactive | TAAR1 desens inactive | Ga16 antag count 28
CCc1nc2ccc(C(=O)NCCN(C)C)cn2c1N(CC)CCOC	none
C[C@@H]1CN([C@H](C)CO)C(=O)CCCn2nncc2CO[C@H]1CN(C)Cc1cccc(C(F)(F)F)c1	none
Cc1oc(-c2ccccc2)nc1CS(=O)CC(=O)N1CCc2ccccc2C1 (stereo unspecified)	TAAR1 ag 56 | TAAR1 ag confirm 91 | Ga16 nonsel ag inactive | TAAR1 desens inactive | Ga16 antag count inactive
Cc1cccc(NC(=O)Nc2ccncc2)c1	TAAR1 ag 53 | TAAR1 ag confirm 77 | Ga16 nonsel ag inactive | TAAR1 desens inactive | Ga16 antag count inactive
CC(C)c1ccc(N2C(=O)/C(=C/N(C)C)SC2=S)cc1	TAAR1 antag 49, TAAR1 ag 59 | TAAR1 ag confirm 58 | Ga16 nonsel ag 56 | TAAR1 desens 51 | Ga16 antag count 65
CCN(CC)c1ccc(C=C2SC(=S)NC2=O)cc1	TAAR1 antag 105, M1 antag 83, M1 ag 111, TAAR1 ag 120 | TAAR1 ag confirm 97 | Ga16 nonsel ag 104 | TAAR1 desens 101 | Ga16 antag count 98
O=C1CC(NCCc2ccccc2)C(=O)N1CCc1ccccc1 (stereo unspecified)	TAAR1 ag 61 | TAAR1 ag confirm 63 | Ga16 nonsel ag inactive | TAAR1 desens inactive | Ga16 antag count inactive
Cc1cc(Nc2cccc(C(F)(F)F)c2)cc(=O)n1-c1cccc(C(F)(F)F)c1	none (no result: M1 antag, M1 ag, CHRM1 PAM)
Cc1ccc(C(=O)Nc2cccc(C(F)(F)F)c2)cc1Nc1cnccn1	none

Assay outcomes (PubChem BioAssay)
